Laboratory results published in PubChem BioAssay AID602220 (Southern Research Specialized Biocontainment Screening …, 2012).
Activity calls are given as the source filed them.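 The calls were made as follows: active = at least 30% inhibition of the enzyme at any tested dose; inactive = the rest.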

Each compound was assayed against M17 leucyl aminopeptidase (Plasmodium falciparum 3D7) (assay: Inhibition of P. falciparum M17 aminopeptidase – biochemical, QFRET, set 2, counter-screen for PfM18AAP inhibitor project, dose response (AID 602220)). Details: recombinant PfM17LAP, H-Leu-NHMec fluorogenic cleavage.
In short: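 Test system: purified recombinant PfM17LAP, M17 leucine aminopeptidase of Plasmodium falciparum. Amount: 5 µg/mL enzyme. Schedule: 90 min reaction, room temperature. Technique: fluorescence of released NHMec, excitation 370 nm, emission 460 nm. Read-out basis: IC50 from 4-parameter fit of % inhibition, bounds fixed 0–100%. Control set: full reaction and no-enzyme background wells. Repeats: triplicate.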

Row | IC50 [µM] | SMILES
1 | 29.8 | Oc1ccc(-c2csc(NC3CCCC3)n2)cc1O
2 | 57.8 | CCc1ccc(NC(=O)Cc2nc(-c3ccc(O)c(O)c3)cs2)cc1
3 | 29.4 | CN1CCN(c2nc(-c3ccc(O)c(O)c3)cs2)CC1
4 | 14.2 | Oc1ccc(CCNc2c3ccccc3nc3ccccc23)cc1O
5 | 73.8 | CN1CCN(CCCc2ccc(O)c(O)c2)CC1
6 | 30.1 | Oc1ccc(CCNc2ccnc3ccccc23)cc1O
7 | 94.3 | CN1CCN(CCc2ccc(O)c(O)c2)CC1
8 | 12.3 | Oc1ccc(-c2csc(Nc3ncccn3)n2)cc1O

Same assay, conditions: recombinant PfM17LAP, H-Leu-NHMec fluorogenic cleavage; at 100 µM (top of the series)

Row | inhibition | SMILES
9 | inactive | COc1ccc(CCNC(c2ccccc2)c2ccccc2)cc1OC
10 | inactive | COc1ccc(CCCN2CCN(C)CC2)cc1OC
